Converted amounts (≈) assume the structure as drawn.
Experiments:
[1] = Drug uptake in mouse serum at 400 mg/kg, po measured at 22 mins by UPLC-MS/MS method; type: ADME, organism-based; settings: read-out: Drug uptake
Outline: (§1)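 Single oral dose (400 mg/kg, 7 mice; 600 mg/kg, 6 mice), dissolved in DMSO and suspended in 0.5% hydroxyethylcellulose–0.1% Tween 80. Blood taken by cardiac puncture under chloroform, one mouse per time point, 15–120 min. Serum proteins precipitated with 2 volumes acetonitrile; analysed by UPLC-MS/MS against blank human serum calibration. Half-life read from the concentration–time curve.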

Mus musculus [2] = experiment: Drug metabolism in mouse assessed as (3alpha,5beta,7alpha,12alpha)-3-Amino-24-({4-[(7-chloroquinolin-4-yl)amino]butyl}amino)cholane-7,12-diol formation at 400 to 600 mg/kg, po by UPLC-MS/MS method; type: ADME, organism-based; settings: in vivo
Mus musculus [3] = experiment: Toxicity in mouse assessed as effect on survival at 400 to 600 mg/kg, po administered as single dose measured after 30 days; type: organism-based; settings: in vivo, 720 h
Outline: (§2)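 Two groups of 5 healthy mice each received one oral dose, 400 or 600 mg/kg. Survival, appearance and behaviour were followed for 30 days. Non-toxic was defined as all 5 surviving with normal appearance and behaviour.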

Mus musculus [4] = experiment: AUC (0 to 120 mins) in mouse at 400 mg/kg, po by UPLC-MS/MS method; type: ADME, organism-based; design: dose 400 mg/kg, time < 2 hr, route oral; settings: in vivo, 2 h
[5] = Drug uptake in mouse serum at 400 mg/kg, po measured at 60 mins by UPLC-MS/MS method; type: ADME, organism-based; settings: read-out: Drug uptake; outline: as §1
Mus musculus [6] = experiment: Half life in mouse at 600 mg/kg, po by UPLC-MS/MS method; type: ADME, organism-based; settings: in vivo; outline: as §1
Mus musculus [7] = experiment: Toxicity in mouse assessed as effect on behavior at 400 to 600 mg/kg, po administered as single dose measured 2 times a day for 30 days; type: organism-based; settings: in vivo, 720 h; outline: as §2
[8] = Solubility of the compound by spectrofluorimetric detection-based shake-flask method; type: physicochemical
[9] = Distribution co-efficient, log D of the compound at pH 1 by reversed-phase thin-layer chromatographic method; type: physicochemical; settings: buffer
Outline: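 Reversed-phase thin-layer chromatography at pH 1, mobile phase MeOH/HCl (70/30).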

Liver [10] = experiment: Half life in mouse liver microsomes; type: ADME, microsome
Outline: (§3)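 Substrate-depletion assay: compound incubated with human or mouse liver microsomes for 1 h at 37°C. Half-life and intrinsic clearance derived from compound loss.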

Plasma [11] = experiment: Metabolic stability in human plasma assessed as compound remaining after 1 hr; type: ADME, cell-free
Outline: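 Compound incubated in human plasma for 1 h at 37°C; percent remaining determined.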

Plasma [12] = experiment: Protein binding in human plasma after 4 hrs by equilibrium dialysis method; type: ADME, cell-free
Outline: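 Equilibrium dialysis against buffer, 4 h at 37°C with shaking. After incubation both chambers were matrix-matched and protein-precipitated with cold acetonitrile/water/formic acid containing internal standard. Supernatants were analysed by LC-MS/MS. % free = buffer-chamber / plasma-chamber concentration × 100.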

Mus musculus [13] = experiment: Toxicity in mouse assessed as effect on appearance at 160 mg/kg, po administered for 3 days measured 2 times a day for 30 days; type: organism-based; settings: in vivo, 720 h
Outline: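 Groups of five healthy mice were dosed per os for three consecutive days, suspended in 0.5% hydroxyethylcellulose–0.1% Tween 80. Behaviour and appearance were monitored twice daily for 30 days, with survival assessed at 30 days. Non-toxic was defined as all 5 surviving with normal appearance and behaviour.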

Liver [14] = experiment: Half life in human liver microsomes; type: ADME, microsome; outline: as §3
[15] = Solubility of the compound at pH 7.4 by light scattering-based laser nephelometric method; type: physicochemical; settings: buffer
Outline: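 Solubility measured by laser nephelometry (light scattering), pH 7.4, n=3.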

Liver [16] = experiment: Intrinsic clearance in human liver microsomes after 1 hr; type: ADME, microsome; outline: as §3
Liver [17] = experiment: Intrinsic clearance in mouse liver microsomes after 1 hr; type: ADME, microsome; outline: as §3
Mus musculus [18] = experiment: Time at which drug concentration stays above 3 uM in mouse at 600 mg/kg, po by UPLC-MS/MS method; type: ADME, organism-based; settings: in vivo
Outline: (§4)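 Single oral dose in DMSO suspended in 0.5% hydroxyethylcellulose–0.1% Tween 80, given to 7 (400 mg/kg) or 6 (600 mg/kg) mice. Serum came from cardiac puncture under chloroform, one mouse per time point, 15–120 min. Acetonitrile-precipitated serum was analysed by UPLC-MS/MS against calibration in blank human serum.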

Mus musculus [19] = experiment: AUC (0 to 120 mins) in mouse at 600 mg/kg, po by UPLC-MS/MS method; type: ADME, organism-based; design: dose 600 mg/kg, time < 2 hr, route oral; settings: in vivo, 2 h
Cytochrome P450 3A4 = Cytochrome P450 3A4 (Homo sapiens, UniProt P08684); experiment: Inhibition of CYP3A4 (unknown origin) using BFC as substrate; type: ADME
Cytochrome P450 3A4, sequence (P08684 whole entry): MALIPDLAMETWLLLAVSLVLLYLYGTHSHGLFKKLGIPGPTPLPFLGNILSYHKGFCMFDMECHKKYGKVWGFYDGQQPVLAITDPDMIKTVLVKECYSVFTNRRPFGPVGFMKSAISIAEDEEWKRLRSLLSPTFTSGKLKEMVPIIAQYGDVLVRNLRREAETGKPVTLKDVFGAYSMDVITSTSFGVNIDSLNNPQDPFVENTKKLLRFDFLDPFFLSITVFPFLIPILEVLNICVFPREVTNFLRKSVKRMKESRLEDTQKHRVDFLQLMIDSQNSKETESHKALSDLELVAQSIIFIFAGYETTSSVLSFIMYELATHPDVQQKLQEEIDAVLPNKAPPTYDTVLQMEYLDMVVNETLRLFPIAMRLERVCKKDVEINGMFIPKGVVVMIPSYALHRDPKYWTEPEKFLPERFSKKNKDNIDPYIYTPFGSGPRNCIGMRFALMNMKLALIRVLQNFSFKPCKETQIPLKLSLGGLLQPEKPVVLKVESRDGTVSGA
Outline: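 Active CYP450 enzyme incubated at 37°C for a set time with a fluorogenic probe substrate (BQ, DBF or BFC for CYP3A4; CEC for CYP2C19; AMMC for CYP2D6). IC50 derived from net fluorescent signal.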

Mus musculus [20] = experiment: Drug metabolism in mouse assessed as M+32 metabolite formation at 400 to 600 mg/kg, po by UPLC-MS/MS method; type: ADME, organism-based; settings: in vivo
Mus musculus [21] = experiment: Tmax in mouse at 600 mg/kg, po by UPLC-MS/MS method; type: ADME, organism-based; settings: in vivo; outline: as §4
Serum = experiment: Drug uptake in mouse serum at 400 mg/kg, po measured at 120 mins by UPLC-MS/MS method; type: ADME, organism-based; settings: in vivo, 2 h, BLD = below limit of detection; outline: as §1
[22] = Protein binding in mouse plasma at 400 mg/kg, po by ultra-centrifugation method; type: ADME, organism-based; settings: read-out: PPB
Mus musculus [23] = experiment: Tmax in mouse at 400 mg/kg, po by UPLC-MS/MS method; type: ADME, organism-based; settings: in vivo; outline: as §4
Mus musculus [24] = experiment: Drug metabolism in mouse assessed as M+16 metabolite formation at 400 to 600 mg/kg, po by UPLC-MS/MS method; type: ADME, organism-based; settings: in vivo
[25] = target: Botulinum neurotoxin type A (Clostridium botulinum) (UniProt P0DPI0); experiment: Inhibition of Clostridium botulinum BoNT/A holotoxin-mediated SNAP-25 cleavage in mouse HBG3 cell-derived motor neurons assessed as full length of SNAP-25 at 10 uM preincubated for 30 mins followed by intoxication measured after 4 hrs by Western blot method relative to control; design: scale not given: the % may be the effect or the level left
[26] = target: Botulinum neurotoxin type A (Clostridium botulinum, UniProt P0DPI0); experiment: (§5) Inhibition of Clostridium botulinum BoNT/A light chain using P39 as substrate preincubated for 10 mins followed by substrate addition measured after 10 mins by HPLC method
[27] = target: Botulinum neurotoxin type A (Clostridium botulinum) (UniProt P0DPI0); experiment: as §5

In the case of `CC(=O)O[C@H]1C[C@H]2[C@@H]([C@H](OC(C)=O)C[C@@H]3C[C@H](N)CC[C@@]32C)[C@@H]2CC[C@H]([C@H](C)CCCNCCCCNc3ccnc4cc(Cl)ccc34)[C@@]12C`, the concentration at 22 min [1] is reported as 7.8 µM, the Drug metabolism (Mus musculus [2]) is reported as “Metabolite_Notdetected” and the Activity (Mus musculus [3]) is reported as “Non-Toxic”. The AUC (Mus musculus [4]) was 253 µM·min, the concentration at 1 h [5] was 2.8 µM and the t1/2 (Mus musculus [6]) was 23 min. For the same molecule, the Activity (Mus musculus [7]) was “Non-Toxic”, the solubility thermodynamic [8] was 640 µg/mL (≈ 902 µM) and the chromatographic logD [9] was 2.55. The t1/2 (Liver [10]) was greater than 60 min, the Stability (Plasma [11]) was greater than 85% and the PPB (Plasma [12]) was greater than 99%. The Activity (Mus musculus [13]) was “Non-Toxic”, the t1/2 (Liver [14]) was greater than 60 min and the solubility kinetic [15] was greater than 50 µg/mL. It also gave a CLH (Liver [16]) of less than 23 µL/min/mg, a CLH (Liver [17]) of less than 23 µL/min/mg and a Time (Mus musculus [18]) greater than 45 min. For the same molecule, the AUC (Mus musculus [19]) was 526 µM·min, the IC50 (Cytochrome P450 3A4) was 1400 nM and the Drug metabolism (Mus musculus [20]) was “Metabolite_Notdetected”. For the same molecule, the Tmax (Mus musculus [21]) was 15 min, the Drug uptake (Serum) was “Bld” and the fraction unbound [22] was less than 0.01. For the same molecule, the Tmax (Mus musculus [23]) was 22 min, the Drug metabolism (Mus musculus [24]) was “Metabolite_Notdetected” and the Activity [25] was 72%. The IC50 [26] was 4500 nM and the inhibition [27] was “Dose-dependent effect”.

From ChEMBL document CHEMBL4024803, “New Steroidal 4-Aminoquinolines Antagonize Botulinum Neurotoxin Serotype A in Mouse Embryonic Stem Cell Derived Motor Neurons in Postintoxication Model” (J Med Chem, 2018)
